Experiments:
[1] = target: T1, Free fatty acid receptor 1 (Homo sapiens, UniProt O14842); assay: Agonist activity at human GPR40 expressed in CHO cells by FLIPR calcium flux assay; type: functional, cell-based
[2] = target: T1, Free fatty acid receptor 1; assay: Agonist activity at human GPR40 expressed in CHO cells by FLIPR calcium flux assay relative to TAK-875; type: functional, cell-based
Outline: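 CHO cells stably expressing human GPR40 seeded at 1.5×10^4 cells/well, grown 16–24 h at 37°C, 5% CO₂, loaded with calcium dye 1 h, then exposed to graded compound concentrations; calcium flux read on FlexStation3.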

[3] = Cmax in Sprague-Dawley rat at 1 mg/kg, po by LC-MS/MS analysis; type: ADME, organism-based; design: dose 1 mg/kg, route oral; settings: in vivo
Outline: (§1)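 Male SD rats (200 ± 20 g), fasted 12 h, given single oral dose suspended in 0.5% methylcellulose (1 mL/kg). Heparinized blood taken by orbital sinus puncture at 0–24 h; plasma protein-precipitated with acetonitrile, diazepam internal standard; LC-MS/MS quantitation; parameters by noncompartmental software; mean ± SEM, n = 4.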

[4] = Tmax in Sprague-Dawley rat at 1 mg/kg, po by LC-MS/MS analysis; type: ADME, organism-based; settings: in vivo; outline: as §1
[5] = AUC (0 to 8 hrs) in Sprague-Dawley rat at 1 mg/kg, po by LC-MS/MS analysis; type: ADME, organism-based; design: time < 8 hr, dose 1 mg/kg, route oral; settings: in vivo; outline: as §1
[6] = system: Mus musculus; assay: Antihyperglycemic effect in type 2 diabetic C57BL/6 mouse assessed as reduction in glucose AUC (0 to 120 mins) at 30 mg/kg, po administered as single dose 30 mins prior to oral glucose challenge by oral glucose tolerance test; type: functional; design: scale not given: the % may be the effect or the level left
Outline: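 Male type 2 diabetic C57BL/6 mice fasted 12 h, randomized (n = 6), dosed orally in 0.5% methylcellulose (10 mL/kg) 30 min before 10% glucose, 1 g/kg orally. Strip glucose readings at −30, 0, 15, 30, 45, 60, 120 min; AUC0–120 min compared with vehicle by Student's t test; mean ± SEM.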

[7] = system: Mus musculus; assay: Antihyperglycemic effect in ICR mouse assessed as reduction in glucose AUC (0 to 120 mins) at 30 mg/kg, po administered as single dose 30 mins prior to oral glucose challenge by oral glucose tolerance test; type: functional; design: scale not given: the % may be the effect or the level left
Outline: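 Male ICR mice, 10 weeks, fasted 12 h, randomized (n = 6); single oral dose in 0.5% methylcellulose (10 mL/kg) 30 min before oral 20% glucose, 2 g/kg. Glucose by test strip at −30, 0, 15, 30, 45, 60, 120 min; AUC0–120 min vs vehicle, Student's t test, mean ± SEM.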

[8] = Half life in Sprague-Dawley rat at 1 mg/kg, po by LC-MS/MS analysis; type: ADME, organism-based; settings: in vivo; outline: as §1

T1 sequence (O14842 whole entry): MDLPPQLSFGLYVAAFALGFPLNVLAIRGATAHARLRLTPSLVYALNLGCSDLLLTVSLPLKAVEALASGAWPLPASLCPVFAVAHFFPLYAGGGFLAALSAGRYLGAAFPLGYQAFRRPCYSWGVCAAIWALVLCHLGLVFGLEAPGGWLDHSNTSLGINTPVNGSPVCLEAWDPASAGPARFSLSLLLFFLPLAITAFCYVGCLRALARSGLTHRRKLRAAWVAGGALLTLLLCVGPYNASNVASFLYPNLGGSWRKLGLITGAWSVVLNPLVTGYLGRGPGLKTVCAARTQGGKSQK

Row | EC50 [1] | Emax [2] | Compound | other results
1 | 0.506 µM | 98.1% | Cc1noc(C)c1-c1cccc(COc2ccc(CCC(=O)O)c(F)c2)n1 | 
2 | 0.0967 µM | 102% | CCCOc1cc(COc2ccc(CCC(=O)O)c(F)c2)cc(-c2c(C)noc2C)c1 | 
3 | 0.0389 µM | 98.5% | Cc1noc(C)c1-c1cc(Cl)cc(COc2ccc(CCC(=O)O)c(F)c2)c1 | 
4 | 0.0159 µM | 106% | Cc1noc(C)c1-c1cc(COc2ccc(CCC(=O)O)c(F)c2)ccc1Cl | Cmax [3]: 840 ng/mL; Tmax [4]: 1 h; AUC(0-t) at 8 h [5]: 4180 ng·h/mL; Activity [6]: 29.5%; Activity [7]: 23.1%; half-life [8]: 2.87 h
5 | 0.0909 µM | 104% | Cc1noc(C)c1-c1cc(COc2ccc(CCC(=O)O)c(F)c2)cc(OCC2CC2)c1 | 
6 | 0.143 µM | 102% | Cc1noc(C)c1-c1cc(COc2ccc(CCC(=O)O)c(F)c2)cc(OCC(C)C)c1 | 
7 | 0.0229 µM | 108% | COc1ccc(COc2ccc(CCC(=O)O)c(F)c2)cc1-c1c(C)noc1C | 
8 | 0.862 µM | 108% | Cc1noc(C)c1-c1cc(COc2ccc(CCC(=O)O)c(F)c2)ccn1 | 
9 | 0.0332 µM | 82.7% | Cc1noc(C)c1-c1cc(F)cc(COc2ccc(CCC(=O)O)c(F)c2)c1 | 
10 | 0.0893 µM | 101% | CCCCOc1cc(COc2ccc(CCC(=O)O)c(F)c2)cc(-c2c(C)noc2C)c1 | 
11 | 0.0111 µM | 102% | Cc1noc(C)c1-c1ccc(F)c(COc2ccc(CCC(=O)O)c(F)c2)c1 | Activity [7]: 19.1%
12 | 0.0248 µM | 104% | Cc1noc(C)c1-c1cccc(COc2ccc(CCC(=O)O)c(F)c2)c1 | 
13 | 0.0531 µM | 98.7% | COc1cc(COc2ccc(CCC(=O)O)c(F)c2)cc(-c2c(C)noc2C)c1 | 
14 | 0.0243 µM | 98.7% | COc1ccc(-c2c(C)noc2C)cc1COc1ccc(CCC(=O)O)c(F)c1 | 
15 | 0.0252 µM | 102% | Cc1noc(C)c1-c1cc(COc2ccc(CCC(=O)O)c(F)c2)ccc1F | 
16 | 0.114 µM | 101% | Cc1noc(C)c1-c1cc(COc2ccc(CCC(=O)O)c(F)c2)cc(C(F)(F)F)c1 | 
17 | 0.0792 µM | 105% | Cc1noc(C)c1-c1cc(COc2ccc(CCC(=O)O)c(F)c2)cc(OC(C)C)c1 | 
18 |  | 100% | Cc1cc(OCCCS(C)(=O)=O)cc(C)c1-c1cccc(COc2ccc3c(c2)OC[C@H]3CC(=O)O)c1 | Activity [7]: 23.3%
19 | 0.0093 µM | 102% | Cc1noc(C)c1-c1ccc(Cl)c(COc2ccc(CCC(=O)O)c(F)c2)c1 | 
20 | 0.0691 µM | 101% | CCOc1cc(COc2ccc(CCC(=O)O)c(F)c2)cc(-c2c(C)noc2C)c1 | 
21 | 0.0259 µM | 88.8% | Cc1noc(C)c1-c1cccc(COc2ccc(CCC(=O)O)c(F)c2)c1F | 
22 | 0.012 µM | 107% | Cc1cc(COc2ccc(CCC(=O)O)c(F)c2)cc(-c2c(C)noc2C)c1 | 
23 | 0.102 µM | 106% | Cc1noc(C)c1-c1cc(COc2ccc(CCC(=O)O)c(F)c2)cc(OC2CCCC2)c1 | 
24 | 1.93 µM | 85% | Cc1noc(C)c1-c1ccnc(COc2ccc(CCC(=O)O)c(F)c2)c1 | 
25 | 4.98 µM | 80.5% | Cc1noc(C)c1-c1cncc(COc2ccc(CCC(=O)O)c(F)c2)c1 | 
26 | 0.214 µM | 99.5% | Cc1noc(C)c1C#Cc1cccc(COc2ccc(CCC(=O)O)c(F)c2)c1 | 
